Test results: ChEMBL document CHEMBL1772978, “Exploration of the activity of 7-pyrrolidino-8-methoxyisothiazoloquinolones against methicillin-resistant Staphylococcus aureus (MRSA)” (J Med Chem, 2011)
In brackets after ≈: the same amount, converted by molar mass.

How the values were obtained:
Staphylococcus aureus [1] = assay: Ratio of vancomycin MIC to compound MIC for methicillin-resistant Staphylococcus aureus clinical isolate; assay type: functional
DNA gyrase = DNA gyrase (Staphylococcus aureus, UniProt P0A0K8+P20831); assay: Inhibition of wild-type Staphylococcus aureus DNA gyrase assessed as inhibition of supercoiling of pBR322 DNA after 60 min by gel electrophoresis assay; assay type: protein-complex assay
Staphylococcus aureus [2] = assay: Antibacterial activity against methicillin- and quinolone-resistant Staphylococcus aureus ATCC700699 after 24 hrs by microdilution method; assay type: functional; details: ATCC700699, 24 h
Summary of the method: (§1)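 Broth microdilution; MIC read as the lowest compound concentration that prevents visible bacterial growth after incubation at 37 °C for 18–24 h, and expressed in μg/mL.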

Staphylococcus aureus [3] = assay: Antibacterial activity against methicillin-sensitive Staphylococcus aureus ATCC 29213 after 24 hrs by microdilution method; assay type: functional; details: ATCC 29213, 24 h
Summary of the method: (§2)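 MIC taken as the lowest concentration with no visible bacterial growth after 18-24 h at 37 °C, given in μg/mL; modal value of multiple experiments.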

Escherichia coli = assay: Antibacterial activity against Escherichia coli ATCC25922 after 24 hrs by microdilution method; assay type: functional; details: ATCC25922, 24 h; summary of the method: as §2
Staphylococcus aureus [4] = assay: Ratio of levofloxacin MIC to compound MIC for methicillin-resistant Staphylococcus aureus clinical isolate; assay type: functional
[5] = Inhibition of wild-type Staphylococcus aureus topoisomerase 4-mediated decatenation of kDNA after 30 mins by gel electrophoresis assay
[6] = test system: DNA gyrase subunit A (Staphylococcus aureus), P20831 [S84L]; assay: Ratio of ciprofloxacin IC50 to compound IC50 for Staphylococcus aureus DNA gyrase Ser84Leu mutant
Staphylococcus aureus [7] = assay: Antibacterial activity against methicillin-resistant Staphylococcus aureus clinical isolate after 24 hrs by microdilution method; assay type: functional; summary of the method: as §1
Staphylococcus aureus [8] = assay: Ratio of ciprofloxacin IC50 to compound IC50 for Staphylococcus aureus topoisomerase 4 Ser80Phe mutant
[9] = Inhibition of Staphylococcus aureus topoisomerase 4 Ser80Phe mutant-mediated decatenation of kDNA after 30 mins by gel electrophoresis assay
DNA gyrase subunit A = DNA gyrase subunit A (Staphylococcus aureus, UniProt P20831, S84L); assay: Inhibition of Staphylococcus aureus DNA gyrase Ser84Leu mutant assessed as inhibition of supercoiling of pBR322 DNA after 60 min by gel electrophoresis assay
[10] = Cytotoxicity against human Hep2 cells after 72 hrs by alamar blue assay; assay type: cell-based; details: HEp-2 cells
Staphylococcus aureus [11] = assay: Antibacterial activity against methicillin-resistant Staphylococcus aureus ATCC 700699 after 24 hrs by microdilution method; assay type: functional; details: ATCC700699, 24 h; summary of the method: as §1
[12] = target: DNA gyrase (Staphylococcus aureus) (UniProt P0A0K8+P20831); assay: Ratio of ciprofloxacin IC50 to compound IC50 for wild-type Staphylococcus aureus DNA gyrase; assay type: protein-complex assay
Staphylococcus aureus [13] = assay: Ratio of ciprofloxacin IC50 to compound IC50 for wild-type Staphylococcus aureus topoisomerase 4

SMILES	MIC (Staphylococcus aureus [2])	MIC (Staphylococcus aureus [3])	MIC (Escherichia coli)	IC50 [5]	MIC50 (Staphylococcus aureus [7])	MIC90 (Staphylococcus aureus [7])	IC50 [9]	CC50 at 72 h [10]	MIC (Staphylococcus aureus [11])	further results
COc1c(N2CC[C@@H](C(C)(C)N)C2)c(F)cc2c(=O)c3c(=O)[nH]sc3n(C3CC3)c12	0.06 µg/mL (≈ 0.139 µM)	0.004 µg/mL (≈ 0.00925 µM)	0.06 µg/mL (≈ 0.139 µM)	0.12 µM	0.06 µg/mL (≈ 0.139 µM)	0.25 µg/mL (≈ 0.578 µM)	0.6 µM	9 µM	0.06 µg/mL (≈ 0.139 µM)	Ratio (Staphylococcus aureus [1]): 4; IC50 (DNA gyrase): 0.68 µM; Ratio (Staphylococcus aureus [4]): 256; Ratio [6]: > 48; Ratio (Staphylococcus aureus [8]): 95; IC50 (DNA gyrase subunit A): 4.2 µM
COc1c(N2CC[C@@H](C(C)N)C2)c(F)cc2c(=O)c3c(=O)[nH]sc3n(C3CC3)c12 (mixture of isomers)	0.06 µg/mL	0.004 µg/mL	0.02 µg/mL	–	–	–	–	9 µM	–	–
COc1c(N2CC[C@@H]([C@H](C)N)C2)c(F)cc2c(=O)c3c(=O)[nH]sc3n(C3CC3)c12 (mixture of isomers)	0.06 µg/mL	0.002 µg/mL	0.008 µg/mL	0.04 µM	0.06 µg/mL	0.5 µg/mL	0.47 µM	6 µM	0.06 µg/mL	IC50 (DNA gyrase): 0.68 µM; Ratio [6]: > 62; Ratio IC50 [12]: 91; Ratio (Staphylococcus aureus [8]): 121; Ratio IC50 (Staphylococcus aureus [13]): 75; IC50 (DNA gyrase subunit A): 3.2 µM
CNC(C)[C@@H]1CCN(c2c(F)cc3c(=O)c4c(=O)[nH]sc4n(C4CC4)c3c2OC)C1 (mixture of isomers)	0.25 µg/mL	0.008 µg/mL	0.03 µg/mL	–	–	–	–	42 µM	–	–
CN[C@@H](C)[C@@H]1CCN(c2c(F)cc3c(=O)c4c(=O)[nH]sc4n(C4CC4)c3c2OC)C1 (mixture of isomers)	0.25 µg/mL	0.008 µg/mL	0.03 µg/mL	0.11 µM	–	–	1.16 µM	12 µM	0.25 µg/mL	IC50 (DNA gyrase): 1.1 µM; IC50 (DNA gyrase subunit A): 18.7 µM
CNC(C)[C@H]1CCN(c2c(F)cc3c(=O)c4c(=O)[nH]sc4n(C4CC4)c3c2OC)C1 (mixture of isomers)	2 µg/mL	0.06 µg/mL	0.13 µg/mL	–	–	–	–	> 100 µM	–	–
CCNC(C)[C@@H]1CCN(c2c(F)cc3c(=O)c4c(=O)[nH]sc4n(C4CC4)c3c2OC)C1 (mixture of isomers)	0.25 µg/mL	0.008 µg/mL	0.06 µg/mL	–	–	–	–	40 µM	–	–
COc1c(N2CC[C@@H]([C@H](C)NCCF)C2)c(F)cc2c(=O)c3c(=O)[nH]sc3n(C3CC3)c12 (mixture of isomers)	0.13 µg/mL	0.002 µg/mL	0.06 µg/mL	0.06 µM	–	–	0.66 µM	73 µM	0.13 µg/mL	IC50 (DNA gyrase): 1.32 µM; IC50 (DNA gyrase subunit A): 12 µM
COc1c(N2CC[C@@H](C(C)NC(C)C)C2)c(F)cc2c(=O)c3c(=O)[nH]sc3n(C3CC3)c12 (mixture of isomers)	0.5 µg/mL	0.02 µg/mL	0.5 µg/mL	–	–	–	–	51 µM	–	–
COc1c(N2CC[C@@H](C(C)NC3CC3)C2)c(F)cc2c(=O)c3c(=O)[nH]sc3n(C3CC3)c12 (mixture of isomers)	0.06 µg/mL	0.004 µg/mL	0.06 µg/mL	–	–	–	–	25 µM	–	–
COc1c(N2CCC(CNCC(C)C)C2)c(F)cc2c(=O)c3c(=O)[nH]sc3n(C3CC3)c12 (racemic)	4 µg/mL (≈ 8.68 µM)	0.06 µg/mL (≈ 0.13 µM)	0.13 µg/mL (≈ 0.282 µM)	–	–	–	–	46 µM	–	–
COc1c(N2CCC(C(C)(C)NC3CC3)C2)c(F)cc2c(=O)c3c(=O)[nH]sc3n(C3CC3)c12 (racemic)	0.25 µg/mL (≈ 0.529 µM)	0.02 µg/mL (≈ 0.0423 µM)	0.25 µg/mL (≈ 0.529 µM)	–	–	–	–	54 µM	–	–
O=C(O)c1cn(C2CC2)c2cc(N3CCNCC3)c(F)cc2c1=O [CIPROFLOXACIN]	32 µg/mL (≈ 96.6 µM)	0.25 µg/mL (≈ 0.754 µM)	–	3 µM	–	–	57 µM	> 100 µM	32 µg/mL (≈ 96.6 µM)	–
CO/N=C1\CN(c2nc3c(cc2F)c(=O)c(C(=O)O)cn3C2CC2)CC1CN (stereo not drawn) [GEMIFLOXACIN]	–	0.03 µg/mL (≈ 0.077 µM)	4 µg/mL (≈ 10.3 µM)	0.4 µM	–	–	9.8 µM	–	2 µg/mL (≈ 5.14 µM)	IC50 (DNA gyrase subunit A): > 200 µM
C[C@H]1COc2c(N3CCN(C)CC3)c(F)cc3c(=O)c(C(=O)O)cn1c23.C[C@H]1COc2c(N3CCN(C)CC3)c(F)cc3c(=O)c(C(=O)O)cn1c23.O [LEVOFLOXACIN]	–	–	–	–	16 µg/mL	> 16 µg/mL	–	–	–	–
CC(=O)NC[C@H]1CN(c2ccc(N3CCOCC3)c(F)c2)C(=O)O1 [LINEZOLID]	–	–	–	–	1 µg/mL (≈ 2.96 µM)	2 µg/mL (≈ 5.93 µM)	–	–	–	MIC (Staphylococcus aureus [7]): 1 µg/mL (≈ 2.96 µM)
COc1c(N2C[C@@H]3CCCN[C@@H]3C2)c(F)cc2c(=O)c(C(=O)O)cn(C3CC3)c12 [MOXIFLOXACIN]	4 µg/mL (≈ 9.96 µM)	0.06 µg/mL (≈ 0.149 µM)	0.03 µg/mL (≈ 0.0747 µM)	1 µM	–	–	11.9 µM	> 100 µM	2 µg/mL (≈ 4.98 µM)	–
Cc1onc(-c2ccccc2)c1C(=O)N[C@@H]1C(=O)N2[C@@H]1SC(C)(C)[C@@H]2C(=O)O [OXACILLIN]	–	–	–	–	> 16 µg/mL	> 16 µg/mL	–	–	–	–
CN[C@H](CC(C)C)C(=O)N[C@H]1C(=O)N[C@@H](CC(N)=O)C(=O)N[C@H]2C(=O)N[C@H]3C(=O)N[C@H](C(=O)N[C@H](C(=O)O)c4cc(O)cc(O)c4-c4cc3ccc4O)[C@H](O)c3ccc(c(Cl)c3)Oc3cc2cc(c3O[C@@H]2O[C@H](CO)[C@@H](O)[C@H](O)[C@H]2O[C@H]2C[C@](C)(N)[C@H](O)[C@H](C)O2)Oc2ccc(cc2Cl)[C@H]1O [VANCOMYCIN]	–	–	–	–	1 µg/mL (≈ 0.69 µM)	1 µg/mL (≈ 0.69 µM)	–	–	–	–
